# Screening results as filed in PubChem BioAssay.
# XBP1 UPR activ = activators of adaptive XBP1 UPR arm, primary screen, cell-based, CHO-XBP1 luciferase reporter, luminescence, uHTS | IRE1-XBP1 UPR activation; percent of tunicamycin response, DMSO as zero | activation, % at 20 µM | actives 0.33% (n = 330,000) | AID 463104, 2010;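 active means versus positive control, 20 µM dose yields 30% or more activation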
#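 assay system = CHO-XBP1 luciferase reporter cells | amount = 1000 cells/well | buffer or medium = F12 plus 10% FBS | compound dosing = single point, 20 µM final compound, 1% DMSO | incubation = 16-18 h cell attachment at 37 °C, then 6 h compound exposure | detection = Steady-Glo luminescence read | controls = tunicamycin 10 µg/mL and vehicle-only wells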
# V-ATPase pH = regulators of yeast V-ATPase proton pumping, primary screen, pHLuorin cytosolic pH fluorescence; response, % at 10 µM; AID 504577, 2011; S. cerevisiae; actives 0.37% (n = 350,000); in the data active means response mostly above about 7.3%, no sharp cut-off; inactive means mostly below about 5.4%; further: actives read high
# Tb MetRS inh = T. brucei MetRS inhibitors, primary screen, biochemical, luminescence; inhibition, % at 11.9 µM; methionyl-tRNA synthetase (Trypanosoma brucei brucei); actives 0.4% (n = 360,000); AID 624268, 2012; purified T. brucei MetRS, ATP depletion, Kinase-Glo luminescence;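 active means inhibition above a per-plate cutoff of the control wells' mean inhibition plus 3 SD, cut at about 5.5% in these data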
#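 Material: T. brucei methionyl-tRNA synthetase, purified; reagent: substrates ATP, L-methionine and bulk Escherichia coli tRNA; dosing: 11.9 µM single point; timing: 15 min plus 2 h at 25 °C; detection: luminescence of leftover ATP; evaluation: % inhibition; control set: DMSO-only wells as low control; replicates: singlicate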
# CHOP inh = inhibitors of CHOP promoter induction, primary screen, cell-based, unfolded protein response, luciferase reporter; CHO-K1 CHOP-promoter luciferase, tunicamycin-induced, 15-18 h; inhibition, % at 10 µM; actives 3.8% (n = 220,000);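 active means compounds that reduced the stress-induced luciferase reporter signal by more than about 70% of percent inhibition, limit read from the data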
# UPR CHOP act = activators of apoptotic CHOP UPR arm, primary screen, cell-based, CHO-CHOP luciferase reporter, luminescence, uHTS; UPR activation; percent of tunicamycin response over DMSO baseline; actives 0.34% (n = 330,000); activation, % at 10 µM;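 active means at 10 µM dose, activation of 40% or more, normalized to positive control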
#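 System: CHO-CHOP luciferase reporter cell line | Buffer or medium: F12 medium containing 10% fetal bovine serum | Doses: One dose, 10 µM in 0.5% DMSO | Times: 6 h compound exposure at 37 °C after overnight seeding | Signal: Luciferase luminescence | Read-out: % activation vs tunicamycin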
# CHOP inh conf = retest of CHOP induction inhibitors, confirmation, cell-based. CHO-CHOP promoter luciferase reporter, tunicamycin-induced, luminescence. actives 45% (n = 2,100). shares compounds with CHOP inh. inhibition, % at 10 µM. AID 504437, 2011;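 active means mean of three repeat readings of reporter signal inhibition above a set limit, cut at about 70% in these data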
# A number is an active result; . = inactive; / = not tested or not shown. This is one part of a sample in which hits are shown more often than they occur.
SMILES,XBP1 UPR activ,V-ATPase pH,Tb MetRS inh,CHOP inh,UPR CHOP act,CHOP inh conf
CN(c1ccccc1)c1ccc(/C=C/[N+](=O)[O-])cc1,/,.,.,110,/,.
Cc1cc(C=C2C(=O)c3ccccc3C2=O)c(C)n1-c1cccc(C(=O)O)c1,.,.,.,.,.,/
O=C(C[C@@H]1C[C@@H]2c3cc(NC(=O)C4CCOCC4)ccc3O[C@@H]2[C@H](CO)O1)NCc1ccccn1,/,.,.,/,/,/
Cc1ccc2nc(-c3ccc(NC(=O)CCN4C(=O)c5ccccc5C4=O)cc3)sc2c1,.,.,.,.,.,/
CC(C)Cn1c(=O)c2ccccc2n2c(SCC(=O)N3c4ccccc4CC3C)nnc12 (stereo not drawn),.,.,.,98,.,85
Cc1[nH]n(-c2cccc3ccccc23)c(=O)c1/C=N/c1sc2c(c1C#N)CCC2,.,.,.,.,.,/
CCOC(=O)c1cc(C)sc1/N=C/C1C(=O)CC(C)(C)CC1=O,.,.,.,.,.,/
O=C(NNC(=O)C1CC(c2cccs2)=NO1)NC1CCCCC1 (stereo not drawn),.,.,.,.,.,/
CCc1ccc(C(C)(O)C(CN2CCOCC2)c2ccccc2)cc1 (stereo not drawn),.,.,.,/,.,/
Fc1ccc(Oc2nc(-c3ccccn3)nc3ccccc23)cc1,.,.,.,.,.,/
Cc1ccc(CN2CCN(CC(=O)N/N=C/c3c[nH]c4ccccc34)CC2)cc1,.,.,.,.,.,/
O=C(Nc1ccccc1-c1nc2ccccc2[nH]1)c1sc2ccccc2c1Cl,.,/,/,97,.,106
O=S(=O)(Nc1cc(Sc2ncn[nH]2)c(O)c2ccccc12)c1ccccc1,.,.,.,106,.,77
Oc1ccc(Cl)cc1-c1cc(-c2cccc(Br)c2)n[nH]1,.,.,.,101,.,.
O=C(NC1CCCCC1)C(c1ccc(F)cc1)N(Cc1ccccc1)C(=O)CN1C(=O)c2ccccc2S1(=O)=O (stereo not drawn),.,.,.,109,.,80
Cc1c(Br)c([N+](=O)[O-])nn1CC(=O)Nc1ccc(C(C)C)cc1,.,.,.,96,.,.
O=C(Nc1ccc([N+](=O)[O-])cc1)Nc1nc(-c2ccc(Cl)s2)cs1,/,.,.,107,/,83
COc1ccc(-c2cc(C(F)(F)F)nc(S(=O)(=O)CCCC(=O)Nc3cc(C)on3)n2)cc1OC,/,.,.,106,/,.
Cc1ccc(-c2ccc(=O)[nH]n2)cc1,.,.,.,.,.,/
Cc1cc(O)c(Sc2ncn[nH]2)cc1NS(=O)(=O)c1ccc(Cl)cc1,.,.,.,/,.,/
CCc1ccc2oc(-c3cc(N)ccc3Cl)nc2c1,.,.,.,.,.,/
O=[N+]([O-])c1ccc(COc2ccc(-c3[nH]ncc3-c3ccccc3)c(O)c2)cc1,.,.,.,99,.,102
Cc1ccc2oc(-c3cccc(NC(=O)Cn4cnc5c(=O)n(C)c(=O)n(C)c54)c3)nc2c1,.,/,/,104,.,.
Cc1cccc(/C=N/n2c(COc3ccccc3)n[nH]c2=S)c1,.,.,.,/,.,/
CC(C)[C@H](NC(=O)c1c(F)cccc1F)C(=O)OCC(=O)NNC(=O)c1ccccc1,/,.,.,/,/,/
SMILES,XBP1 UPR activ,V-ATPase pH,Tb MetRS inh,CHOP inh,UPR CHOP act,CHOP inh conf
O=C1CC(c2ccccc2Cl)CC(O)=C1C=Nc1ccccc1 (stereo not drawn),.,.,.,103,.,104
Cc1ccc(-c2n[nH]c(=S)n2/N=C/C=C/c2ccccc2[N+](=O)[O-])cc1,.,.,.,.,.,/
Cc1ccc(S(=O)(=O)/N=C(\Sc2ccccc2)c2ccccc2)cc1,.,.,.,107,.,.
CC(=O)Nc1ccc(-c2nnc(SCC(=O)c3ccc4c(c3)Cc3ccccc3-4)n2C)cc1,.,.,.,105,.,.
CCCN1C=CC(=C2C(=O)c3ccccc3C2=O)C=C1,.,.,.,103,.,126
COc1ccccc1-c1cc(C(F)(F)F)nc(S(=O)(=O)CCCC(=O)Nc2cccnc2Cl)n1,/,.,.,108,/,121
O=C(CCl)N(c1ccc(Cl)cc1)c1c[nH]c2ccccc12,.,.,.,/,.,119
C(=N\Nc1nc(Nc2ccccc2)nc(Nc2ccccc2)n1)/c1cccnc1,.,.,.,97,.,.
C#CCOCCOCCOCCNc1nc(N2CCN(C(=O)CCCCCCCCCCNC(=O)[C@H](CCCCN)n3cc(CCO)nn3)CC2)nc(N2CCN(C(=O)CCCCCCCCCCNC(=O)[C@H](CCCN=C(N)N)n3cc(C[C@@H](C)CC)nn3)CC2)n1,.,.,.,/,.,/
CCCOc1ccc(/C=N/NC(=S)Nc2ccccc2[N+](=O)[O-])c(O)c1,/,/,/,101,/,.
O=C(Nc1ccccc1-c1nc2ccccc2[nH]1)c1ccc(N2C(=O)CCC2=O)cc1,.,.,.,.,.,/
CN(Cc1ccccc1)c1ncnc2c1cnn2-c1ccccc1,.,.,.,.,.,/
Cn1cnc([N+](=O)[O-])c1S(=O)(=O)c1cccc(Cl)c1,.,.,.,109,.,110
COc1ccccc1C(=O)Oc1ccc(C(C)C)cc1,.,.,.,99,.,118
CCOC(=O)c1c(C)n(C)c2ccc(OC(C)=O)cc12,.,.,.,.,.,/
Cc1cccc(/C=C/C(=O)c2cc(Br)ccc(=O)c2O)c1,.,.,.,102,.,100
O=C(Nc1ccc2c(c1)OCCO2)c1[nH]c(C(F)(F)F)nc1-c1ccccc1,/,/,.,/,/,/
O=S1(=O)CC(N2CCN(CCO)CC2)CN1Cc1ccccc1 (stereo not drawn),/,/,.,/,/,/
O=C(Nc1ccc(Cl)cc1)Nc1ccc(N2CCCC2)c(S(=O)(=O)Nc2ccccc2Cl)c1,.,.,.,100,.,73
O=C(CC1SC(=Nc2ccccc2)N(CCc2ccccn2)C1=O)Nc1ccc(F)cc1 (stereo not drawn),.,.,.,.,.,/
CC1Cc2ccccc2N1c1nc(C2CC2)nc2c1nnn2Cc1ccccc1 (stereo not drawn),.,.,.,.,.,/
Cc1ccc(-n2c(=O)[nH]c3c(C(N)=O)nc(-c4ccc(C)o4)nc32)cc1,.,.,.,107,.,121
CCN(CC)c1ccc(C(=O)NNC(=O)CNC(=O)c2cccs2)cc1,.,.,.,/,.,/
O=[N+]([O-])c1ccc(S(=O)(=O)CC(CN2CCCCC2)N2CCCCC2)cc1 (stereo not drawn),.,.,.,105,.,95
C=C(C)COc1ccc(-c2[nH]ncc2Oc2cccc(OC)c2)c(O)c1,.,.,.,103,.,.
O=C(CCl)c1ccc2c(c1)CCN2C(=O)C1CCCCC1,.,.,.,109,.,.
Nc1c2nc(-c3ccccc3)[nH]c(=O)c2nc(=O)n1-c1ccccc1,.,.,.,103,.,.
O=C(CCl)N(c1ccccc1)c1c[nH]c2ccccc12,.,.,.,/,.,.
